Assay results: ChEMBL document CHEMBL2176927 (J Med Chem, 2012)
Activity calls are given as the source filed them. The calls are words filed in the database; no cut-off is given here.

Assays:
[1] = Volume of distribution at steady state in mouse at 1 mg/kg, iv; assay type: ADME, organism-based; parameters: dose 1 mg/kg, route intravenous; details: in vivo, read-out: Vdss
PC-3 [2] = assay: Antitumor activity against human PC3 cells xenografted mouse assessed as tumor growth inhibition at 6.25 to 100 mg/kg, po qd for 14 days; assay type: functional, organism-based
Method in brief: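 Female NCR.nude mice with subcutaneous NCI-PC3 flank tumours, dosed orally once daily (or twice daily at the same daily total) for 14 days from a mean tumour volume of 200 mm3; 5 mice/group. Caliper volume is (L x W x W)/2, measured twice weekly.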

[3] = AUC in mouse at 5 mg/kg, po; assay type: ADME, organism-based; parameters: dose 5 mg/kg, route oral; details: plasma
[4] = target: Phosphatidylinositol 4,5-bisphosphate 3-kinase catalytic subunit gamma isoform (Homo sapiens) (UniProt P48736); assay: Inhibition of PI3Kgamma at 1 uM
Method in brief: (§1)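 Kinase selectivity panel of 250 kinases. Test compound at 1 µM; percent inhibition recorded for each kinase.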

[5] = Plasma protein binding in human; assay type: ADME, cell-free; details: read-out: PPB (converted)
Mus musculus [6] = assay: Inhibition of mTORC1 in human PC3 cells xenografted mouse assessed as reduction of phosphorylated p70S6K level at 12.5 to 100 mg/kg, po after 6 hrs; assay type: functional, organism-based; details: PC-3
[7] = Half life in mouse at 1 mg/kg, iv; assay type: ADME, organism-based; parameters: dose 1 mg/kg, route intravenous; details: in vivo
Cytochrome P450 3A4 = Cytochrome P450 3A4 (Homo sapiens, UniProt P08684); assay: Inhibition of CYP3A4-mediated midazolam and testosterone metabolism; assay type: ADME; details: recombinant enzyme
Cytochrome P450 1A2 = target: T1, Cytochrome P450 1A2 (Homo sapiens, UniProt P05177); assay: Inhibition of CYP1A2-mediated phenacetin metabolism; assay type: ADME; details: recombinant enzyme
T1 sequence (P05177 whole entry): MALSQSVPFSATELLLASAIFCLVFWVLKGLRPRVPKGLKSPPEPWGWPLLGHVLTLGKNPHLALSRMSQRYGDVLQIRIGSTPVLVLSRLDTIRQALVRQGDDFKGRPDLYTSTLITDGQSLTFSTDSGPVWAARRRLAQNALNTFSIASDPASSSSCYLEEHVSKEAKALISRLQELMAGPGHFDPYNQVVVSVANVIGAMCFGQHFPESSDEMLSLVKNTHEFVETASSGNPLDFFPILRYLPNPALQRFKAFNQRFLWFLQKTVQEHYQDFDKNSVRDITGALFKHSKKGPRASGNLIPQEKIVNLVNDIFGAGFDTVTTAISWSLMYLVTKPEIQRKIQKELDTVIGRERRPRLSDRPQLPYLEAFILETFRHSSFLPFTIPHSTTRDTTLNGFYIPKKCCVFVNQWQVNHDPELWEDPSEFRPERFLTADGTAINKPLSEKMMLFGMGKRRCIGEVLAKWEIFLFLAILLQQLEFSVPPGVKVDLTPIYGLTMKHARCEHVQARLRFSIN

[8] = Oral bioavailability in mouse at 5 mg/kg; assay type: ADME, organism-based; details: in vivo
Cytochrome P450 2C19 = Cytochrome P450 2C19 (Homo sapiens, UniProt P33261); assay: Inhibition of CYP2C19-mediated mephenytoin metabolism; assay type: ADME; details: recombinant enzyme
[9] = Clearance in human liver microsomes; assay type: ADME, Microsome
Method in brief: (§2)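 Hepatic clearance (Clhep) predicted from incubation with human, rat or mouse liver microsomes.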

Mus musculus [10] = assay: Inhibition of mTORC2 in human PC3 cells xenografted mouse assessed as reduction of phosphorylated Akt level at 12.5 to 100 mg/kg, po after 6 hrs; assay type: functional, organism-based; details: PC-3
Method in brief: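 NCI-PC3 s.c. xenografts in female NCR.nude mice grown to about 500 mm3, then randomized (n = 4). Oral suspension in 0.5% methylcellulose/0.2% Tween 80. Tumors were lysed, normalized by BCA assay, and loaded at 20 µg/well. pAkt Ser473 and total Akt were measured in duplex on Meso Scale electrochemiluminescence in duplicate per mouse, relative to time-matched vehicle mean.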

[11] = Clearance in mouse liver microsomes; assay type: ADME, Microsome; method in brief: as §2
[12] = target: Serine/threonine-protein kinase mTOR (Homo sapiens, UniProt P42345); assay: Inhibition of human recombinant mTOR by FRET assay
Cytochrome P450 2C9 = Cytochrome P450 2C9 (Homo sapiens, UniProt P11712); assay: Inhibition of CYP2C9-mediated warfarin metabolism; assay type: ADME; details: recombinant enzyme
PC-3 [13] = assay: Cytotoxicity against human pTEN deficient PC3 after 3 days; assay type: functional, cell-based; details: PC-3, 72 h
Cytochrome P450 2D6 = Cytochrome P450 2D6 (Homo sapiens, UniProt P10635); assay: Inhibition of CYP2D6-mediated dextromethorphan metabolism; assay type: ADME; details: recombinant enzyme
[14] = target: Phosphatidylinositol 4,5-bisphosphate 3-kinase catalytic subunit alpha isoform (Homo sapiens) (UniProt P42336); assay: Inhibition of PI3Kalpha at 1 uM; method in brief: as §1
[15] = Clearance in mouse at 1 mg/kg, iv; assay type: ADME, organism-based; parameters: dose 1 mg/kg, route intravenous; details: in vivo
[16] = Inhibition of mTORC2 in human pTEN deficient NCI-PC3 cells assessed as reduction of Akt phosphorylation at Ser473; assay type: cell-based
[17] = target: T2, Phosphatidylinositol 4,5-bisphosphate 3-kinase catalytic subunit delta isoform (Homo sapiens) (UniProt O00329); assay: Inhibition of PI3Kdelta at 1 uM; method in brief: as §1
T2 sequence (whole entry): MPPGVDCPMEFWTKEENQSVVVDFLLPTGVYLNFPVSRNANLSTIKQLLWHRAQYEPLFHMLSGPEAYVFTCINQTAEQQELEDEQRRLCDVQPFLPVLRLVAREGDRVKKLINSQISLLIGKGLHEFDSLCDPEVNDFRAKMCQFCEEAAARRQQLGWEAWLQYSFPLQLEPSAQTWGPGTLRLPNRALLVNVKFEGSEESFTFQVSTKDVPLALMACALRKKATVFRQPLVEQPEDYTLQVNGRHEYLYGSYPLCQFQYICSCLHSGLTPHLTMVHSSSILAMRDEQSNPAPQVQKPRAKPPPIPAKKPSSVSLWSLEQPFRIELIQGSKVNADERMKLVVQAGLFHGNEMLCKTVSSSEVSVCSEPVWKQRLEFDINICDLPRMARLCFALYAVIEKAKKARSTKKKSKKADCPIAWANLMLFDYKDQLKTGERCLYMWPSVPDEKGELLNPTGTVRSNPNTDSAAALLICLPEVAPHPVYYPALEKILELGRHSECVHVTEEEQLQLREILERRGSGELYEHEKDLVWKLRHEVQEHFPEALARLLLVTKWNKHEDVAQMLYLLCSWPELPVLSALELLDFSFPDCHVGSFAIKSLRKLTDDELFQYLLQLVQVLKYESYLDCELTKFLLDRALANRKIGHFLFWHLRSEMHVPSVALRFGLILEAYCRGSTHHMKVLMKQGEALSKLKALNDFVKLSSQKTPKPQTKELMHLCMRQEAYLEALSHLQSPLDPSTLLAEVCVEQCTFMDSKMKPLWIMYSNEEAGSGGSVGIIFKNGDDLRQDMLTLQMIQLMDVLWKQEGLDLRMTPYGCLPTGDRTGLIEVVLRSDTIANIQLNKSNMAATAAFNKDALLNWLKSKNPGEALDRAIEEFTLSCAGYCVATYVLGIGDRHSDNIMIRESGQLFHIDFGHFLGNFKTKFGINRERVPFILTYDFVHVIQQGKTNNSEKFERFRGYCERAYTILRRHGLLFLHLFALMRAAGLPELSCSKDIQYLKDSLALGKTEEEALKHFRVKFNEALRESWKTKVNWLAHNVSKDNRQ

[18] = Plasma protein binding in rat; assay type: ADME, cell-free; details: read-out: PPB (converted)
Mus musculus [19] = assay: Toxicity in human PC3 cells xenografted mouse assessed as reduction of body weight at 100 mg/kg, po qd for 14 days; assay type: organism-based, PC-3; parameters: dose 100 mg/kg, route oral; scale not given: the % may be the effect or the level left; details: in vivo, 336 h
Method in brief: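 Female NCR.nude mice implanted s.c. in right hind flank with NCI-PC3 cells (5 × 10^6 in Hank's balanced salt solution). Dosing started QD at average tumor volume 200 mm3, 5 mice per group. Body weight recorded twice weekly; 10% body weight loss was the limit for tolerated doses, and mice were euthanized at 20% loss or tumor volume 2000 mm3.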

[20] = Plasma protein binding in mouse; assay type: ADME, cell-free; details: read-out: PPB (converted)
[21] = Clearance in rat liver microsomes; assay type: ADME, Microsome; method in brief: as §2

Sequence of Phosphatidylinositol 4,5-bisphosphate 3-kinase catalytic subunit alpha isoform (Homo sapiens) (P42336 whole entry, canonical isoform): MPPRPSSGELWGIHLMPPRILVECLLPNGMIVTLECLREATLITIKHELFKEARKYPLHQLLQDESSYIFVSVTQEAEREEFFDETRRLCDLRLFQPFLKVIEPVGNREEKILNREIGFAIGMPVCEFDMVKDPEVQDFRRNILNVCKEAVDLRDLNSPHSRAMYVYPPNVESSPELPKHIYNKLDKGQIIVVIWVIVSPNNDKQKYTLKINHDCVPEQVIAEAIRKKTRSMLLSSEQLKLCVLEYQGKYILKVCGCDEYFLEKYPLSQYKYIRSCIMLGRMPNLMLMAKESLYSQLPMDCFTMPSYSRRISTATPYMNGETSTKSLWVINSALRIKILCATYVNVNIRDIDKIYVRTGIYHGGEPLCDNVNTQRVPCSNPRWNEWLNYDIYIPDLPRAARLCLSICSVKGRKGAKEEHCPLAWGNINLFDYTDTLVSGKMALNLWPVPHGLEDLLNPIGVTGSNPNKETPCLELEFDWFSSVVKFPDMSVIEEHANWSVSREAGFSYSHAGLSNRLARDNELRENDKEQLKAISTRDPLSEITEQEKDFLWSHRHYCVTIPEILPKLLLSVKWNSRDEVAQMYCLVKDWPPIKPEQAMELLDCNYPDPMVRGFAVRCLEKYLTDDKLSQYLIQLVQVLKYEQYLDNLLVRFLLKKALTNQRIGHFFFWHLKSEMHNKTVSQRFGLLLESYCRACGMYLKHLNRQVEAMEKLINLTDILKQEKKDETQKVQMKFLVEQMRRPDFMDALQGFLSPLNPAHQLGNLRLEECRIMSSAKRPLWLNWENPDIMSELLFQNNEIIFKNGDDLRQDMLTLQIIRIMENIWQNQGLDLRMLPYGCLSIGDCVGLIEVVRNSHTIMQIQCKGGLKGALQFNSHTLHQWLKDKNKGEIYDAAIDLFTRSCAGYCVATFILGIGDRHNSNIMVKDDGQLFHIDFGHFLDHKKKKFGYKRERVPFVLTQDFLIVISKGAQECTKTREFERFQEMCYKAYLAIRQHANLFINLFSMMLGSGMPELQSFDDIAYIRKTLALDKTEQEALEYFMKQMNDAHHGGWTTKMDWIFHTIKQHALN
Sequence of Cytochrome P450 2C9 (P11712 whole entry): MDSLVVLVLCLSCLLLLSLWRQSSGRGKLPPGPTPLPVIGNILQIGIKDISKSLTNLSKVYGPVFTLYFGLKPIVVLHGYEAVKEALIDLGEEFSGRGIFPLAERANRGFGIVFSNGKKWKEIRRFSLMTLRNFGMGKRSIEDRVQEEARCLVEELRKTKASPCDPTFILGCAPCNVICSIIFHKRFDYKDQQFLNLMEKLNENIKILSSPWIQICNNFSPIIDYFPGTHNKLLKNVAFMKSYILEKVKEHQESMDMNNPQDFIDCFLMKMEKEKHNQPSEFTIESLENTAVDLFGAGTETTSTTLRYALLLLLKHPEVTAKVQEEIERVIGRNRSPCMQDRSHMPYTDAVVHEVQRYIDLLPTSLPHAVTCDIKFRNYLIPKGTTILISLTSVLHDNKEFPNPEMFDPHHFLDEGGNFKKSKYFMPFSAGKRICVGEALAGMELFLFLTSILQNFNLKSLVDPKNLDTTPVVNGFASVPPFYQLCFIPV
Sequence of Cytochrome P450 3A4 (P08684 whole entry): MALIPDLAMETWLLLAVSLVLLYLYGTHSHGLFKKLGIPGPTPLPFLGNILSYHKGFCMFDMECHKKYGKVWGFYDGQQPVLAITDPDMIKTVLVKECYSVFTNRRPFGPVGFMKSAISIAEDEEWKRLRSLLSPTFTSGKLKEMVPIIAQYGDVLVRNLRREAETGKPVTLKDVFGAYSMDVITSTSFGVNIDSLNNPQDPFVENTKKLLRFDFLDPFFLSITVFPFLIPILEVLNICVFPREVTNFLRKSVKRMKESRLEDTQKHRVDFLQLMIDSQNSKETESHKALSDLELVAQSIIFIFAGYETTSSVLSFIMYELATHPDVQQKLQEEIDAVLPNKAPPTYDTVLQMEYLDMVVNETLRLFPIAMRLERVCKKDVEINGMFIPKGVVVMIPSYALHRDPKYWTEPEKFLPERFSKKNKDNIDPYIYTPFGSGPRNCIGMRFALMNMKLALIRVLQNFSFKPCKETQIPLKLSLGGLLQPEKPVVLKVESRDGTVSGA
Sequence of Phosphatidylinositol 4,5-bisphosphate 3-kinase catalytic subunit gamma isoform (Homo sapiens) (P48736 whole entry, looked up, canonical isoform): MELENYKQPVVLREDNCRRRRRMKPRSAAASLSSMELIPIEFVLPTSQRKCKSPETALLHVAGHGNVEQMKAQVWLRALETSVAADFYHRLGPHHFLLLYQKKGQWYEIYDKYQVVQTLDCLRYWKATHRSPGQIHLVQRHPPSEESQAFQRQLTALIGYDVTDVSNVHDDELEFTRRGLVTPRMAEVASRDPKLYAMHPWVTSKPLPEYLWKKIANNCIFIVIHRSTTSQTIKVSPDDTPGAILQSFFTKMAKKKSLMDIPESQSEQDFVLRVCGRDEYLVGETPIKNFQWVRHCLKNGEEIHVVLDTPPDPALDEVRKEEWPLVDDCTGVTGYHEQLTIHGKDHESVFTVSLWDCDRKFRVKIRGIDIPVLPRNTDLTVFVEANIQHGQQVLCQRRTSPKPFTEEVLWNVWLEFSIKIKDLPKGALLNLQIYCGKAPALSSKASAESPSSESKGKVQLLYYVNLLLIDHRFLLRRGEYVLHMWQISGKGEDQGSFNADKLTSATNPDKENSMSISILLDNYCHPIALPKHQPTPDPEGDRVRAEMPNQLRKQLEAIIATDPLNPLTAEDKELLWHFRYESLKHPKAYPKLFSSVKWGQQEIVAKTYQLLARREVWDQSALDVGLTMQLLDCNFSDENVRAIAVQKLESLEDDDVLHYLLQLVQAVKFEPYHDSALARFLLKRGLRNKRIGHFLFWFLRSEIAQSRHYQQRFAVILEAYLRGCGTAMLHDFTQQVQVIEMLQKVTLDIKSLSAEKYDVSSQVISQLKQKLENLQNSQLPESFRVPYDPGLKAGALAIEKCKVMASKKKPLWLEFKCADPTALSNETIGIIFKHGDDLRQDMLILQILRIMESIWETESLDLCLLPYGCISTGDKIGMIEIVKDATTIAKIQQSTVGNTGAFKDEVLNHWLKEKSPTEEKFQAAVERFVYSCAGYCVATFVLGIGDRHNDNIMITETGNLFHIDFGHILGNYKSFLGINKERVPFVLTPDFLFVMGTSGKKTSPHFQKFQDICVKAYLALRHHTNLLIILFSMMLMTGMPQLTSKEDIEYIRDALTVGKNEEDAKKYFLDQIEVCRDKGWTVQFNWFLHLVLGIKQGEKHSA
Sequence of Cytochrome P450 2C19 (P33261 whole entry): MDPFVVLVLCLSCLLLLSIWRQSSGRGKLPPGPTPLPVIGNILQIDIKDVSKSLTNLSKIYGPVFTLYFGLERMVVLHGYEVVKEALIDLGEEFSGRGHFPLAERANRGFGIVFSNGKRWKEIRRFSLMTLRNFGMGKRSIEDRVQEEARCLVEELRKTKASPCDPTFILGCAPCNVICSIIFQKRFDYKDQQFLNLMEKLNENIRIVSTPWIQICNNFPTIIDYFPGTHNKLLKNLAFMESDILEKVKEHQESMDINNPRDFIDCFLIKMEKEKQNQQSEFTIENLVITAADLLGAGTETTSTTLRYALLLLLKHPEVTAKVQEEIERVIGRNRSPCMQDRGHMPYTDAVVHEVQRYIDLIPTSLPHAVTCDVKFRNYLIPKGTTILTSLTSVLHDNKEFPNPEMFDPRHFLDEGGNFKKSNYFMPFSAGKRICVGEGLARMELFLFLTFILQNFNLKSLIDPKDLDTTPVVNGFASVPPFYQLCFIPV
Sequence of Cytochrome P450 2D6 (P10635 whole entry, canonical isoform): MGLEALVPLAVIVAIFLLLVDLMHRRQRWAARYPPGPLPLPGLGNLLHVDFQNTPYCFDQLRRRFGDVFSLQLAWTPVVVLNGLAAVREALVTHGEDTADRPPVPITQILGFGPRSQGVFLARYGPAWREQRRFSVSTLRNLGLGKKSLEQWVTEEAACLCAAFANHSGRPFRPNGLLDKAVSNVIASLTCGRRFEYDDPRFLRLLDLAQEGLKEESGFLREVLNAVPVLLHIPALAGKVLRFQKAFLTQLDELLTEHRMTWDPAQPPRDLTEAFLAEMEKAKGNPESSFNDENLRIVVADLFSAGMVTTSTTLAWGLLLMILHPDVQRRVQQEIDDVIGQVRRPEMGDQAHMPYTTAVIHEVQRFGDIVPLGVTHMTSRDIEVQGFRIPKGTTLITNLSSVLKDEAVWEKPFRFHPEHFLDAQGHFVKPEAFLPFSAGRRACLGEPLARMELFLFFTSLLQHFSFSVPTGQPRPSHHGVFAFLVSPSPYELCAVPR

Q: For `CCNC(=O)Nc1ccc(-c2nc3c(c(N4CCOCC4)n2)CCN(c2ncccn2)C3)cc1`, which Vd [1] is on record?
A: 1.1 L/kg

Q: What about the TGI (PC-3 [2]) of the same compound?
A: Active

Q: And the AUC [3]?
A: 5.7 µM·h

Q: What about the inhibition [4] of the same compound?
A: 50%

Q: What about the fraction unbound [5] of the same compound?
A: 0.02

Q: And the inhibition (Mus musculus [6])?
A: Active

Q: And the half-life [7]?
A: 42 min

Q: And the “inhibition (INH)” value (Cytochrome P450 3A4)?
A: Not Active

Q: And the “inhibition (INH)” value (Cytochrome P450 1A2)?
A: Not Active

Q: What about the bioavailability [8] of the same compound?
A: 70%

Q: What about the “inhibition (INH)” value (Cytochrome P450 2C19) of the same compound?
A: Not Active

Q: And the CLhep predicted [9]?
A: 13 mL/min/kg

Q: And the inhibition (Mus musculus [10])?
A: Active

Q: What about the CLhep predicted [11] of the same compound?
A: 40 mL/min/kg

Q: And the Ki [12]?
A: 5.5 nM

Q: And the “inhibition (INH)” value (Cytochrome P450 2C9)?
A: Not Active

Q: And the IC50 (PC-3 [13])?
A: 290 nM

Q: What about the “inhibition (INH)” value (Cytochrome P450 2D6) of the same compound?
A: Not Active

Q: What about the inhibition [14] of the same compound?
A: 50%

Q: What about the clearance [15] of the same compound?
A: 22 mL/min/kg

Q: What about the IC50 [16] of the same compound?
A: 25 nM

Q: What about the inhibition [17] of the same compound?
A: 50%

Q: What about the fraction unbound [18] of the same compound?
A: 0.01

Q: And the Activity (Mus musculus [19])?
A: > 10%

Q: And the fraction unbound [20]?
A: 0.01

Q: What about the CLhep predicted [21] of the same compound?
A: 31 mL/min/kg
